bCat KO growth: beta-catenin-lacking colon tumor cell growth suppression; HCT116 beta-catenin knockout viability, CellTiter-Glo, 60 h; stronger effect = lower value; viability, % at 10 µM; hit rate 1.5% among 140,000;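 active = viability at or under a set limit, the compound median less 4 SD, cut at about 6% in these data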;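 also: 0% = Hyamine 1622 control at 20 µM and 100% = untreated cell control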
HUVEC inhibit: inhibitors of human endothelial cell proliferation. AID 648. HUVEC proliferation, CellTiter-Glo luminescence, 72 h; stronger effect = lower value. viability, % at 10 µM (by protocol). hit rate 1.1% among 86,000;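 active = viability at or below 30%; inactive = viability above 30%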;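 also: 100% = median luminescence of DMSO-only cell control wells on each plate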
PTEN del growth: suppresses growth of cells with PTEN deletion | HCT116 PTEN-null viability, CellTiter-Glo, 60 h; stronger effect = lower value | viability, % at 10 µM | hit rate 1.2% among 140,000;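 active = viability at or below a set limit, 4 SD under the median of all tested compounds, cut at about 3.7% in these data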;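 also: PTEN knockout HCT116 line with beta catenin targeted HCT116 as companion control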
Fibroblast inh: blocks proliferation of human lung fibroblasts; LL 47 human lung fibroblast viability, ATP luminescence; stronger effect = lower value; viability, % at 10 µM; hit rate 1.1% among 85,000;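 active = viability at or below 50% in the single dose screen; inactive = viability above 50%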;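 also: compound exposure lasted 72 h before the ATP readout; 100% = median luminescence of untreated cell-only wells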
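material = human LL 47 lung fibroblast cells | dosing = compounds added from tenfold dosing solution, 0.1% DMSO final | timing = overnight cell rest, 72 h compound treatment at 37 °C | measured by = CellTiter-Glo luminescence measuring cellular ATP | evaluation = % viability versus median cells-only luminescence | control set = cell-only wells, no compound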
H69AR growth 86K: blocks growth of human H69AR lung tumor cells | H69AR lung tumor viability, ATP luminescence, 72 h; stronger effect = lower value | viability, % at 10 µM | hit rate 6% among 85,000;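 active = viability at or below 40%; inactive = viability above 40%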;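 also: multidrug resistant small cell line overexpressing MRP-1 efflux transporter; 100% = mean luminescence of untreated control wells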
An asterisk follows results filed as active; . = no result given. This excerpt belongs to a sample that is enriched for hits.

SMILES	bCat KO growth	HUVEC inhibit	PTEN del growth	Fibroblast inh	H69AR growth 86K
CCOC(=O)C1CCN(S(=O)(=O)c2c(C)n(C)c(=O)n(C)c2=O)CC1	105	107	99	109	107
CCC1CCCCN1c1nc(-c2cccc(OC)c2O)nc2ccccc12 (stereo not drawn)	78	73	69	95	74
COc1ccc(-n2ncc3c(NCC4CCCO4)ncnc32)cc1 (stereo not drawn)	101	85	103	112	87
CCCCCCCCCn1c2c(c(=N)c3c1CCC3)CCC2	1.9*	3.9*	1.6*	28*	8.6*
COc1ccccc1/C=C/C(=O)c1c2c(c(C)[nH]c1=O)CCCC2	5.4*	.	3.2*	.	.
CCC(=O)n1nc(-c2ccc(Cl)cc2)nc1NCc1ccccc1	10	45	10	52	17*
CC12CC(c3ccccc3O1)N(C(=O)c1ccco1)C(=S)N2c1ccc(F)cc1 (stereo not drawn)	66	60	55	87	6.4*
O=S(=O)(Nc1cc(Sc2cccc3cccnc23)c(O)c2ccccc12)c1ccccc1	1.3*	.	1.2*	.	.
Cc1ccc2nc(NC(=O)CSc3nc4ccccc4o3)sc2c1	92	104	96	104	97
O=C(CN1CCCC(O)C1)N1c2ccccc2Sc2ccc(C(F)(F)F)cc21 (stereo not drawn)	94	97	91	95	109
COc1ccccc1Cc1nc2ccccc2n1S(=O)(=O)c1ccc(Cl)cc1	76	.	90	.	.
Cc1cc2nnc(SCC(=O)NCc3cccs3)n2c2ccccc12	31	55	30	58	24*
CN(C)C(=S)SCC(=O)Nc1ccc(Cl)cc1Cl	93	.	93	.	.
COc1cc(/C=C/C(=O)c2ccc(C)cc2)ccc1OCC#N	5.6*	.	2.0*	.	.
CC(C)OC(=O)c1nn2c(C(F)(F)F)cc(-c3ccc(Br)o3)nc2c1Br	95	77	95	76	35*
Cc1ccc(C)c(N2CCN(c3cnn(-c4nc5ccccc5s4)c(=O)c3Cl)CC2)c1	57	.	50	.	.
Cc1cc(Nc2ccccc2)n(-c2nc3ccccc3[nH]2)n1	22	45	13	67	37*
Cc1ccccc1-c1nnc(Cc2ccccc2)o1	99	.	95	.	.
CN1CCN(CCC(=O)N2c3ccccc3Sc3ccc(Cl)cc32)CC1	80	92	75	90	86
N#C/C(=C(/O)CN1CCOCC1)c1nc(-c2ccccc2)cs1	94	102	96	96	84
CC(C)(c1ccccc1)c1ccc(OCCCNCCO)cc1	1.8*	26*	9	66	0.9*
CCOc1ccc(N(CC(=O)Nc2cccc(F)c2)S(=O)(=O)c2c(C)noc2C)cc1	64	86	66	75	30*
CCn1c(C)nc([N+](=O)[O-])c1Sc1ccc(F)cc1	76	.	71	.	.
COc1ccc(-n2nnnc2SCC(=O)Nc2ccc3c(c2)OCCO3)cc1OC	77	91	87	99	21*
COc1ccc2nc(NC(=O)c3cccnc3SC)sc2c1	84	.	88	.	.
SMILES	bCat KO growth	HUVEC inhibit	PTEN del growth	Fibroblast inh	H69AR growth 86K
CC1CCN(S(=O)(=O)c2ccc(NC(=O)CN3CCOCC3)cc2)CC1	103	108	95	109	102
N=c1n(CCO)c2ccccc2n1CCOc1ccc(Cl)cc1Cl	1.7*	2.1*	1.6*	58	20*
CCOc1ccccc1NC(=O)Cn1nnc(-c2ccc(OCC)c(OCC)c2)n1	2.0*	55	2.8*	73	3.5*
Cc1c(Cl)cccc1NC(=S)NNc1ncc(C(F)(F)F)cc1Cl	69	50	68	96	16*
O=C(c1cc2c(s1)CCCC2)N1CCN(Cc2ccc3c(c2)OCO3)CC1	73	82	79	98	89
CCOC(=O)c1sc(NC(=O)CSc2nc3c(cc2C#N)CCCCCC3)c(C#N)c1C	22	30	16	77	.
CCOc1ccc(CCNS(=O)(=O)c2cnc[nH]2)cc1OCC	99	98	107	90	98
O=c1c2ccccc2c(C=Nc2cccc(O)c2)c(O)n1-c1ccc2c(c1)OCO2	3.7*	.	9	.	.
Cn1c(CNc2cccc(Cl)c2)nnc1SCC(=O)OC1CCCCC1	104	19*	94	82	106
CN=C(Nc1cccc(OC)c1)SC1CC(=O)N(c2ccc(C(=O)O)cc2)C1=O (stereo not drawn)	92	.	103	.	.
